Test results taken from PMC2796831 (Integrative biology : quantitative biosciences from nano to …, 2009).
Numbered stars: 1 amine (or outer) side, 2 acyl side, 3 side chain; on linkers, the order of the positions; unused ones are H or OH. Square brackets hold non-standard residues; d marks the D form. Peptide text beside a SMILES is read from it. * marks the point of attachment. X1 = CCN1C(=CC=CC=CC2=[N+](CCCCCC(=O)NCCN3C(=O)CC(*)C3=O)c3ccc(S(=O)(=O)[O-])cc3C2(C)C)C(C)(C)c2cc(S(=O)(=O)O)ccc21; Suc = O=C(CCC(=O)[*:2])[*:1]; Ahx = NCCCCCC(=O)O

How the values were obtained:
HT1080 xenografted mice = assay: Confocal imaging of live mouse tissues after IV injection; format: in vivo; conditions: for Nuclear uptake in live tumor and tissues: 10 nmol IV, confocal stacks of live tissue, 30 minutes and 6 hours
In short: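 Xenografted HT1080 nude mice got 10 nmol Cy5-labelled peptide IV. Five minutes before sacrifice at 30 min or 6 h, they received IV Hoechst 33342 (250 µg) and rhodamine dextran (800 µg) to mark nuclei and blood pool. Organs were held on ice in HBSS and imaged unfixed by confocal microscopy within 30 min, as 3D stacks 5–60 µm deep. Excitation was 630, 405 and 535 nm.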

Biodistribution = format: in vivo, mice; conditions: for Time for blood Cy5 fluorescence to decline to the same level: 10 nmol IV, blood from tail artery, average of three mice (Fig. 3B)
In short: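 Athymic nude mice carried HT1080 xenografts from 2 million cells injected into the mammary fat pad 5–7 days earlier. Each received 10 nmol Cy5-labelled peptide into the tail vein. Tail-artery blood in capillaries was imaged for Cy5 (640 nm excitation, 700 nm emission). At 30 min and 6 h, organ pieces were homogenised in 10 mM Tris pH 7.6 with 1% SDS, boiled, centrifuged and imaged frozen. Concentration came from tissue-specific spiked standard curves. SUV = (moles/g tissue)/(moles injected/body weight).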

naïve athymic nude mice = assay: Acute toxicity of unlabeled peptides after IV injection; format: in vivo; conditions: 5 µmol/kg IV, isoflurane anesthesia, unlabeled peptide
[1] = 10 nmol injection, assuming 20–25g mouse
[2] = athymic nude, mouse, kidney, iv, 10 nmol
[3] = athymic nude, mouse, liver, iv, 10 nmol
[4] = athymic nude, mouse, tumor, iv, 10 nmol

Row | SMILES | Nuclear uptake in live tumor and tissues (HT1080 xenografted mice) | Nuclear uptake in live tissues at 10 times the usual dose (HT1080 xenografted mice; 100 nmol or 5 µmol/kg IV, one mouse) | Tumor fluorescence signal (confocal) compared with CPP (HT1080 xenografted mice; HT1080 tumors, 30 minutes and 6 hours after 10 nmol IV (Fig. 5A, B)) | Time for blood Cy5 fluorescence to decline to the same level (Biodistribution) | Final peptide concentration in kidney based on SUV (Biodistribution; [1]) | Tumor SUV compared with CPP (Biodistribution; 30 minutes after 10 nmol IV, HT1080 tumor homogenate, n=4 ACPP, n=3 CPP) | Tumor uptake (SUV) relative to muscle (Biodistribution; 6 hours after 10 nmol IV, HT1080 tumor) | tissue uptake dose at 0.5 h (Biodistribution; [2]) | tissue uptake dose at 6 h (Biodistribution; [2]) | tissue uptake dose at 0.5 h (Biodistribution; [3]) | tissue uptake dose at 6 h (Biodistribution; [3]) | SUV at 6 h (Biodistribution; [4]) | tissue uptake at 6 h (Biodistribution; [4]) | Acute effect (naïve athymic nude mice) | Final peptide concentration in liver based on SUV (Biodistribution; [1])
1 | CCN1C(=CC=CC=CC2=[N+](CCCCCC(=O)NCCN3C(=O)CC(SC[C@@H](NC(=O)[C@@H](CCCNC(=N)N)NC(=O)[C@@H](CCCNC(=N)N)NC(=O)[C@@H](CCCNC(=N)N)NC(=O)[C@@H](CCCNC(=N)N)NC(=O)[C@@H](CCCNC(=N)N)NC(=O)[C@@H](CCCNC(=N)N)NC(=O)[C@@H](CCCNC(=N)N)NC(=O)[C@@H](CCCNC(=N)N)NC(=O)[C@@H](CCCNC(=N)N)NC(=O)CNC(=O)[C@H](C)NC(=O)[C@H](CC(C)C)NC(=O)CNC(=O)[C@H](CC(C)C)NC(=O)[C@@H]4CCCN4C(=O)CCCCCNC(=O)[C@@H](CCC(=O)O)NC(=O)[C@@H](CCC(=O)O)NC(=O)[C@@H](CCC(=O)O)NC(=O)[C@@H](CCC(=O)O)NC(=O)[C@@H](CCC(=O)O)NC(=O)[C@@H](CCC(=O)O)NC(=O)[C@@H](CCC(=O)O)NC(=O)[C@@H](CCC(=O)O)NC(=O)CCC(=O)O)C(N)=O)C3=O)c3ccc(S(=O)(=O)[O-])cc3C2(C)C)C(C)(C)c2cc(S(=O)(=O)O)ccc21 (stereo partly drawn) [ACPP, succinyl-e8-(x)-PLGLAG-r9-c(Cy5)-NH2] (Suc-[dE][dE][dE][dE][dE][dE][dE][dE][Ahx]PLGLAG[dR][dR][dR][dR][dR][dR][dR][dR][dR][dC](X1)-NH2) | below the detection limit | no detectable nuclear uptake in any tissue | about four times higher | 30 min | 8 to 17 µmol/kg | slightly but not significantly greater | roughly 4 fold | 28 %ID | 48 %ID | 21 %ID | 33 %ID | 174 SUV | 1.7 %ID/g | no acute effect | 
2 | CCN1C(=CC=CC=CC2=[N+](CCCCCC(=O)NCCN3C(=O)CC(SC[C@@H](NC(=O)[C@@H](CCCNC(=N)N)NC(=O)[C@@H](CCCNC(=N)N)NC(=O)[C@@H](CCCNC(=N)N)NC(=O)[C@@H](CCCNC(=N)N)NC(=O)[C@@H](CCCNC(=N)N)NC(=O)[C@@H](CCCNC(=N)N)NC(=O)[C@@H](CCCNC(=N)N)NC(=O)[C@@H](CCCNC(=N)N)NC(=O)[C@H](N)CCCNC(=N)N)C(N)=O)C3=O)c3ccc(S(=O)(=O)[O-])cc3C2(C)C)C(C)(C)c2cc(S(=O)(=O)O)ccc21 (stereo partly drawn) [CPP, r9-c(Cy5)-NH2] | below the detection limit |  |  | 3 min |  |  |  | 8 %ID | 9 %ID | 90 %ID | 84 %ID |  |  |  | 8 to 17 µmol/kg
